Published values collected from several papers.
Compare with care: the assays were run in different laboratories.
Sample: plasma

SMILES | species | route | dose | notes | measurement | value
OC[C@H]1O[C@@H](c2cc(Cc3ccc(C4CC4)cc3)c(Cl)c3c2CCO3)[C@H](O)[C@@H](O)[C@@H]1O | human | oral | 0.3 mg | single dose, fed | Vd/F | 177 L
N#Cc1cccc(-c2ccc3ncc(-c4cc(F)cc(F)c4)c(N4CCC(N)CC4)c3c2)c1O | human | intravenous | 50 µg |  | Vd | 220 L
CC(C)c1nc(N(C)S(C)(=O)=O)nc(-c2ccc(F)cc2)c1/C=C/[C@@H](O)C[C@@H](O)CC(=O)O | human | oral | 10 mg |  | Vd/F | 8020 L
C=CC(=O)N1C[C@H](Nc2ncnc3[nH]ccc23)CC[C@@H]1C | human | oral | 30 mg |  | Vd/F | 183 L
COc1ccc(F)cc1C(=O)NCc1ccc(-c2nn([C@@H](C)C(F)(F)F)c(N)c2C(N)=O)cc1 | male human | intravenous | 22 µg |  | Vd | 0.54 L/kg
C[C@@H](Oc1ccc(S(C)(=O)=O)cc1C(=O)N1C[C@@H]2C[C@]2(c2cc(C(F)(F)F)on2)C1)C(F)(F)F | human | oral | 10 mg | single dose, fed | Vd/F | 247 L
C=CC(=O)NC1CCN(c2ncc3ncnc(Nc4ccc(Oc5ccc6c(c5)ncn6C)c(C)c4)c3n2)CC1 | male human | intravenous | 100 µg | single dose, healthy volunteers | Vd | 391 L
COc1ccc2c(c1)CN(C(=O)CCN1CCC(Cc3ccccc3)CC1)CC[S@@+]2[O-] | male human | intravenous | 0.4 mg/kg | healthy volunteers | Vd | 46.3 L
